Measured values reported in ChEMBL document CHEMBL4270599, “Synthesis of a 3'-C-ethynyl-β-d-ribofuranose purine nucleoside library: Discovery of C7-deazapurine analogs as potent antiproliferative nucleosides” (Eur J Med Chem, 2018).

How the values were obtained:
[1] = system: K562; assay: Growth inhibition of human K562 cells assessed as cell growth at 10^-6 M incubated for 48 hrs by sulforhodamine B assay relative to control; assay type: functional; conditions: K562, 48 h, read-out: Activity
[2] = system: MDA-MB-231; assay: Cytotoxicity against human MDA-MB-231 cells after 48 hrs by SRB assay; assay type: functional; conditions: MDA-MB-231, 48 h; for GI50: read-out: pGI50 (converted)
[3] = system: A549; assay: Growth inhibition of human A549/ATCC cells assessed as cell growth at 10^-8 M incubated for 48 hrs by sulforhodamine B assay relative to control; assay type: functional; conditions: A549, 48 h, read-out: Activity
[4] = system: IGROV-1; assay: Cytotoxicity against human IGROV1 cells after 48 hrs by SRB assay; assay type: functional; conditions: IGROV-1, 48 h; for CC50: read-out: LC50 (the source's name); for GI50: read-out: pGI50 (converted)
[5] = system: SNB-19; assay: Cytotoxicity against human SNB19 cells after 48 hrs by SRB assay; assay type: functional; conditions: SNB-19, 48 h; for GI50: read-out: pGI50 (converted)
[6] = system: A498; assay: Growth inhibition of human A498 cells assessed as cell growth at 10^-6 M incubated for 48 hrs by sulforhodamine B assay relative to control; assay type: functional; conditions: A498, 48 h, read-out: Activity
[7] = system: A498; assay: Growth inhibition of human A498 cells assessed as cell growth at 10^-7 M incubated for 48 hrs by sulforhodamine B assay relative to control; assay type: functional; conditions: A498, 48 h, read-out: Activity
[8] = system: OVCAR-5; assay: Growth inhibition of human OVCAR5 cells assessed as cell growth at 10^-4 M incubated for 48 hrs by sulforhodamine B assay relative to control; assay type: functional; conditions: OVCAR-5, 48 h, read-out: Activity
[9] = system: SF-268; assay: Growth inhibition of human SF268 cells assessed as cell growth at 10^-7 M incubated for 48 hrs by sulforhodamine B assay relative to control; assay type: functional; conditions: SF-268, 48 h, read-out: Activity
[10] = system: KM12; assay: Growth inhibition of human KM12 cells assessed as cell growth at 10^-7 M incubated for 48 hrs by sulforhodamine B assay relative to control; assay type: functional; conditions: KM12, 48 h, read-out: Activity
[11] = system: SN12C; assay: Growth inhibition of human SN12C cells assessed as cell growth at 10^-7 M incubated for 48 hrs by sulforhodamine B assay relative to control; assay type: functional; conditions: read-out: Activity
[12] = system: NCI-H460; assay: Growth inhibition of human NCI-H460 cells assessed as cell growth at 10^-8 M incubated for 48 hrs by sulforhodamine B assay relative to control; assay type: functional; conditions: NCI-H460, 48 h, read-out: Activity
[13] = system: NCI-H522; assay: Cytotoxicity against human NCI-H522 cells after 48 hrs by SRB assay; assay type: functional; conditions: NCI-H522, 48 h; for CC50: read-out: LC50 (the source's name)
[14] = Antiproliferative activity against HMVEC-d cells after 4 days by Coulter counter method; assay type: cell-based; conditions: Homo sapiens, 96 h
How it was run: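 Primary HUVEC, primary HMVEC-d and the HMEC-1 line seeded at 20,000 cells/well in gelatin-coated plates in EC growth medium (EGM2). After overnight incubation, 5-fold compound dilutions added. Cells proliferated four days with compound, then trypsinized and counted by Coulter counter to derive IC₅₀.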

[15] = system: OVCAR-3; assay: Growth inhibition of human OVCAR3 cells assessed as cell growth at 10^-6 M incubated for 48 hrs by sulforhodamine B assay relative to control; assay type: functional; conditions: OVCAR-3, 48 h, read-out: Activity
[16] = system: HOP-62; assay: Growth inhibition of human HOP62 cells assessed as cell growth at 10^-7 M incubated for 48 hrs by sulforhodamine B assay relative to control; assay type: functional; conditions: HOP-62, 48 h, read-out: Activity
[17] = system: SW-620; assay: Growth inhibition of human SW620 cells assessed as cell growth at 10^-6 M incubated for 48 hrs by sulforhodamine B assay relative to control; assay type: functional; conditions: SW-620, 48 h, read-out: Activity
[18] = system: TK-10; assay: Growth inhibition of human TK10 cells assessed as cell growth at 10^-5 M incubated for 48 hrs by sulforhodamine B assay relative to control; assay type: functional; conditions: TK-10, 48 h, read-out: Activity
[19] = system: MOLT-4; assay: Growth inhibition of human MOLT4 cells assessed as cell growth at 10^-7 M incubated for 48 hrs by sulforhodamine B assay relative to control; assay type: functional; conditions: MOLT-4, 48 h, read-out: Activity
[20] = system: MDA-MB-435; assay: Growth inhibition of human MDA-MB-435 cells assessed as cell growth at 10^-5 M incubated for 48 hrs by sulforhodamine B assay relative to control; assay type: functional; conditions: MDA-MB-435, 48 h, read-out: Activity
[21] = system: OVCAR-4; assay: Cytotoxicity against human OVCAR4 cells after 48 hrs by SRB assay; assay type: functional; conditions: OVCAR-4, 48 h; for GI50: read-out: pGI50 (converted); for CC50: read-out: pLC50 (the source's name) (converted)
[22] = system: HL-60(TB); assay: Growth inhibition of human HL-60(TB) cells assessed as cell growth at 10^-7 M incubated for 48 hrs by sulforhodamine B assay relative to control; assay type: functional; conditions: HL-60, 48 h, read-out: Activity
[23] = system: SW-620; assay: Cytotoxicity against human SW620 cells after 48 hrs by SRB assay; assay type: functional; conditions: SW-620, 48 h; for GI50: read-out: pGI50 (converted)
[24] = system: HL-60(TB); assay: Cytotoxicity against human HL-60(TB) cells after 48 hrs by SRB assay; assay type: functional; conditions: HL-60, 48 h; for GI50: read-out: pGI50 (converted); for CC50: read-out: pLC50 (the source's name) (converted)
[25] = system: M14; assay: Growth inhibition of human M14 cells assessed as cell growth at 10^-7 M incubated for 48 hrs by sulforhodamine B assay relative to control; assay type: functional; conditions: M14, 48 h, read-out: Activity
[26] = system: EKVX; assay: Growth inhibition of human EKVX cells assessed as cell growth at 10^-6 M incubated for 48 hrs by sulforhodamine B assay relative to control; assay type: functional; conditions: read-out: Activity
[27] = system: HOP-92; assay: Cytotoxicity against human HOP92 cells after 48 hrs by SRB assay; assay type: functional; conditions: HOP-92, 48 h; for GI50: read-out: pGI50 (converted)
[28] = system: K562; assay: Cytotoxicity against human K562 cells after 48 hrs by SRB assay; assay type: functional; conditions: K562, 48 h; for CC50: read-out: LC50 (the source's name); for GI50: read-out: pGI50 (converted)
[29] = system: SNB-19; assay: Growth inhibition of human SNB19 cells assessed as cell growth at 10^-6 M incubated for 48 hrs by sulforhodamine B assay relative to control; assay type: functional; conditions: SNB-19, 48 h, read-out: Activity
[30] = system: UACC-257; assay: Growth inhibition of human UACC257 cells assessed as cell growth at 10^-8 M incubated for 48 hrs by sulforhodamine B assay relative to control; assay type: functional; conditions: UACC-257, 48 h, read-out: Activity
[31] = read-out: LC50 (the source's name)
[32] = read-out: pLC50 (the source's name) (converted)

Compound: C#C[C@@]1(O)[C@@H](CO)O[C@@H](n2cc(F)c3c(N)ncnc32)[C@@H]1O
- growth at 1 µM [1]: 16%
- CC50 [2, 31]: > 100 µM
- TGI ([2]; read-out: TGI): 2.98 µM
- GI50 [2]: 0.38 µM
- TGI ([2]; read-out: pTGI (converted)): 2.95 µM
- growth at 0.01 µM [3]: 93%
- CC50 [4]: > 100 µM
- TGI ([4]; read-out: TGI): 1.42 µM
- GI50 [4]: 0.324 µM
- TGI ([4]; read-out: pTGI (converted)): 1.41 µM
- CC50 [5, 31]: > 100 µM
- TGI ([5]; read-out: TGI): 13.7 µM
- GI50 [5]: 0.525 µM
- TGI ([5]; read-out: pTGI (converted)): 13.8 µM
- growth at 1 µM [6]: 43%
- growth at 0.1 µM [7]: 95%
- growth at 100 µM [8]: 7%
- growth at 0.1 µM [9]: 105%
- growth at 0.1 µM [10]: 85%
- growth at 0.1 µM [11]: 80%
- growth at 0.01 µM [12]: 100%
- GI50 ([13]; read-out: GI50): 0.18 µM
- CC50 [13]: > 100 µM
- TGI ([13]; read-out: TGI): 0.929 µM
- GI50 ([13]; read-out: pGI50 (converted)): 0.178 µM
- TGI ([13]; read-out: pTGI (converted)): 0.933 µM
- IC50 [14]: < 0.00128 µM
- growth at 1 µM [15]: 52%
- growth at 0.1 µM [16]: 101%
- growth at 1 µM [17]: 4%
- growth at 10 µM [18]: -9%
- growth at 0.1 µM [19]: 86%
- growth at 10 µM [20]: -26%
- TGI ([21]; read-out: TGI): 8.67 µM
- GI50 [21]: 1 µM
- CC50 [21]: > 100 µM
- TGI ([21]; read-out: pTGI (converted)): 8.71 µM
- growth at 0.1 µM [22]: 103%
- CC50 [23, 31]: > 100 µM
- TGI ([23]; read-out: TGI): 2.9 µM
- GI50 [23]: 0.158 µM
- TGI ([23]; read-out: pTGI (converted)): 2.88 µM
- TGI ([24]; read-out: TGI): 3.53 µM
- GI50 [24]: 0.437 µM
- CC50 [24]: > 100 µM
- TGI ([24]; read-out: pTGI (converted)): 3.55 µM
- growth at 0.1 µM [25]: 95%
- growth at 1 µM [26]: 43%
- CC50 [27, 31]: > 100 µM
- GI50 [27]: 0.038 µM
- CC50 [28]: > 100 µM
- TGI ([28]; read-out: TGI): > 100 µM
- GI50 [28]: 0.288 µM
- TGI ([28]; read-out: pTGI): > 100 µM
- growth at 1 µM [29]: 39%
- growth at 0.01 µM [30]: 91%

Compound: C#C[C@@]1(O)[C@@H](CO)O[C@@H](n2ccc3c(N)ncnc32)[C@@H]1O
- growth at 1 µM [1]: 46%
- TGI ([2]; read-out: TGI): 5.89 µM
- GI50 [2]: 1.51 µM
- CC50 [2, 32]: 83.2 µM
- TGI ([2]; read-out: pTGI (converted)): 5.89 µM
- growth at 0.01 µM [3]: 100%
- CC50 [4]: > 100 µM
- TGI ([4]; read-out: TGI): 5.85 µM
- GI50 [4]: 1.45 µM
- TGI ([4]; read-out: pTGI (converted)): 5.89 µM
- TGI ([5]; read-out: TGI): 6.6 µM
- GI50 [5]: 1.62 µM
- CC50 [5, 32]: > 100 µM
- TGI ([5]; read-out: pTGI (converted)): 6.61 µM
- growth at 1 µM [6]: 80%
- growth at 0.1 µM [7]: 105%
- growth at 100 µM [8]: -31%
- growth at 0.1 µM [9]: 95%
- growth at 0.1 µM [10]: 102%
- growth at 0.1 µM [11]: 96%
- growth at 0.01 µM [12]: 89%
- CC50 [13]: > 100 µM
- TGI ([13]; read-out: TGI): 3.82 µM
- GI50 ([13]; read-out: pGI50 (converted)): 0.372 µM
- TGI ([13]; read-out: pTGI (converted)): 3.8 µM
- growth at 1 µM [15]: 92%
- growth at 0.1 µM [16]: 103%
- growth at 1 µM [17]: 38%
- growth at 10 µM [18]: -2%
- growth at 0.1 µM [19]: 95%
- growth at 10 µM [20]: -62%
- TGI ([21]; read-out: TGI): 7.79 µM
- GI50 [21]: 1.95 µM
- CC50 [21]: 28.2 µM
- TGI ([21]; read-out: pTGI (converted)): 7.76 µM
- growth at 0.1 µM [22]: 105%
- TGI ([23]; read-out: TGI): 12.7 µM
- GI50 [23]: 0.49 µM
- CC50 [23, 32]: > 100 µM
- TGI ([23]; read-out: pTGI (converted)): 12.6 µM
- TGI ([24]; read-out: TGI): 5.49 µM
- GI50 [24]: 1.58 µM
- CC50 [24]: > 100 µM
- TGI ([24]; read-out: pTGI (converted)): 5.5 µM
- growth at 0.1 µM [25]: 99%
- growth at 1 µM [26]: 67%
- TGI ([27]; read-out: TGI): 5.56 µM
- GI50 [27]: 2.04 µM
- CC50 [27, 32]: 22.9 µM
- TGI ([27]; read-out: pTGI (converted)): 5.62 µM
- CC50 [28]: > 100 µM
- TGI ([28]; read-out: TGI): > 100 µM
- GI50 [28]: 0.813 µM
- TGI ([28]; read-out: pTGI): > 100 µM
- growth at 1 µM [29]: 67%
- growth at 0.01 µM [30]: 100%
